According to ChEMBL document CHEMBL5385966, “Synthesis and biological evaluation of new naphthalimide-thiourea derivatives as potent antimicrobial agents active against multidrug-resistant Staphylococcus aureus and Mycobacterium tuberculosis” (RSC Med Chem, 2024):
Values after ≈ are worked out from the molar mass of the structure shown. Active and inactive are the calls of the source. The rule behind the calls is not given here.

Experiments:
Staphylococcus aureus [1] = assay: Antibacterial activity against Staphylococcus aureus ATCC 29213 assessed as bacterial growth inhibition incubated for 16 to 18 hrs by CLSI based antibiotic susceptibility testing method; assay type: functional; conditions: time 16-18 hrs
How it was run: (§1)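 Broth microdilution in cation-adjusted Mueller-Hinton broth. Compounds were tested at […], with levofloxacin as reference and medium-only controls. Plates were incubated at 37 °C for 16-18 h. MIC was the lowest concentration with no visible growth; three independent determinations, each in duplicate.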

[2] = test system: Mycobacterium tuberculosis; assay: Antimycobacterial activity against Mycobacterium tuberculosis H37Rv ATCC 27294 assessed as bacterial growth inhibition incubated for 7 days by resazurin dye based broth microdilution method; assay type: functional; conditions: H37Rv ATCC 27294, 168 h, time 7 day
How it was run: (§2)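 Broth microdilution in Middlebrook 7H9 with 10% ADC-Tween-80 (0.2% glycerol, 0.05% Tween-80), inoculum ~10⁶ cfu/mL. Compounds came from 10 mg/mL DMSO stocks and were tested as two-fold serial dilutions at 37 °C, 7 days for M. tuberculosis H37Rv and 72 h for NTM. Growth was read visually with PrestoBlue resazurin dye; MIC was the lowest concentration preventing growth. Triplicate determinations, each in duplicate.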

Escherichia coli = assay: Antibacterial activity against Escherichia coli ATCC 25922 assessed as bacterial growth inhibition incubated for 16 to 18 hrs by CLSI based antibiotic susceptibility testing method; assay type: functional, organism-based; conditions: time 16-18 hrs; how it was run: as §1
Klebsiella pneumoniae = assay: Antibacterial activity against Klebsiella pneumoniae BAA 1705 assessed as bacterial growth inhibition incubated for 16 to 18 hrs by CLSI based antibiotic susceptibility testing method; assay type: functional, organism-based; conditions: time 16-18 hrs; how it was run: as §1
Acinetobacter baumannii = assay: Antibacterial activity against Acinetobacter baumannii BAA 1605 assessed as bacterial growth inhibition incubated for 16 to 18 hrs by CLSI based antibiotic susceptibility testing method; assay type: functional, organism-based; conditions: time 16-18 hrs; how it was run: as §1
Pseudomonas aeruginosa = assay: Antibacterial activity against Pseudomonas aeruginosa ATCC 27853 assessed as bacterial growth inhibition incubated for 16 to 18 hrs by CLSI based antibiotic susceptibility testing method; assay type: functional, organism-based; conditions: time 16-18 hrs; how it was run: as §1
[3] = test system: Mycobacteroides abscessus; assay: Antimycobacterial activity against Mycobacterium abscessus ATCC 19977 assessed as bacterial growth inhibition incubated for 72 hrs by resazurin dye based broth microdilution method; assay type: functional, organism-based; how it was run: as §2
[4] = test system: Mycolicibacterium fortuitum; assay: Antimycobacterial activity against Mycobacterium fortuitum ATCC 6841 assessed as bacterial growth inhibition incubated for 72 hrs by resazurin dye based broth microdilution method; assay type: functional, organism-based; how it was run: as §2
Mycobacteroides chelonae = assay: Antimycobacterial activity against Mycobacteroides chelonae ATCC 35752 assessed as bacterial growth inhibition incubated for 72 hrs by resazurin dye based broth microdilution method; assay type: functional, organism-based; how it was run: as §2
[5] = Cytotoxicity against African green monkey Vero cells by MTT assay; assay type: toxicity, cell-based; conditions: chlorocebus sabaeus
How it was run: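 Vero cells were seeded at ~10³ per well at 37 °C, 5% CO2. After 24 h, compounds were added at 5-100 mg/L for 72 h. […] was added for 4 h, formazan was dissolved in DMSO and read at 540 nm. CC50 was taken as the lowest concentration reducing viability by 50%; doxorubicin was the positive control; triplicate.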

[6] = Selectivity index, ratio of CC50 for African green monkey Vero cells to MIC for Staphylococcus aureus ATCC 29213; assay type: toxicity, cell-based; conditions: read-out: Selectivity Index
Staphylococcus aureus [7] = assay: Antibacterial activity against methicillin-sensitive Staphylococcus aureus ATCC 29213 clinical isolate assessed as bacterial growth inhibition incubated for 16 to 18 hrs by CLSI based antibiotic susceptibility testing method; assay type: functional; conditions: time 16-18 hrs; how it was run: as §1
Staphylococcus aureus [8] = assay: Antibacterial activity against methicillin/ceftriaxone/meropenem/gentamycin/linezolid-resistant Staphylococcus aureus NRS10100 clinical isolate assessed as bacterial growth inhibition incubated for 16 to 18 hrs by CLSI based antibiotic susceptibility testing method; assay type: functional; conditions: time 16-18 hrs; how it was run: as §1
Staphylococcus aureus [9] = assay: Antibacterial activity against methicillin/ceftriaxone/meropenem/gentamycin/linezolid-resistant Staphylococcus aureus NRS10119 clinical isolate assessed as bacterial growth inhibition incubated for 16 to 18 hrs by CLSI based antibiotic susceptibility testing method; assay type: functional; conditions: time 16-18 hrs; how it was run: as §1
Staphylococcus aureus [10] = assay: Antibacterial activity against methicillin/ceftriaxone/meropenem-resistant Staphylococcus aureus NRS10129 clinical isolate assessed as bacterial growth inhibition incubated for 16 to 18 hrs by CLSI based antibiotic susceptibility testing method; assay type: functional; conditions: time 16-18 hrs; how it was run: as §1
Staphylococcus aureus [11] = assay: Antibacterial activity against methicillin/ceftriaxone/meropenem-resistant Staphylococcus aureus NRS10186 clinical isolate assessed as bacterial growth inhibition incubated for 16 to 18 hrs by CLSI based antibiotic susceptibility testing method; assay type: functional; conditions: time 16-18 hrs; how it was run: as §1
Staphylococcus aureus [12] = assay: Antibacterial activity against methicillin/ceftriaxone/meropenem-resistant Staphylococcus aureus NRS10191 clinical isolate assessed as bacterial growth inhibition incubated for 16 to 18 hrs by CLSI based antibiotic susceptibility testing method; assay type: functional; conditions: time 16-18 hrs; how it was run: as §1
Staphylococcus aureus [13] = assay: Antibacterial activity against methicillin/ceftriaxone/meropenem-resistant Staphylococcus aureus NRS10192 clinical isolate assessed as bacterial growth inhibition incubated for 16 to 18 hrs by CLSI based antibiotic susceptibility testing method; assay type: functional; conditions: time 16-18 hrs; how it was run: as §1
Staphylococcus aureus [14] = assay: Antibacterial activity against methicillin/ceftriaxone/meropenem-resistant Staphylococcus aureus NRS10193 clinical isolate assessed as bacterial growth inhibition incubated for 16 to 18 hrs by CLSI based antibiotic susceptibility testing method; assay type: functional; conditions: time 16-18 hrs; how it was run: as §1
Staphylococcus aureus [15] = assay: Antibacterial activity against methicillin/ceftriaxone-resistant Staphylococcus aureus NRS10194 clinical isolate assessed as bacterial growth inhibition incubated for 16 to 18 hrs by CLSI based antibiotic susceptibility testing method; assay type: functional; conditions: time 16-18 hrs; how it was run: as §1
Staphylococcus aureus [16] = assay: Antibacterial activity against methicillin/ceftriaxone/meropenem-resistant Staphylococcus aureus NRS10198 clinical isolate assessed as bacterial growth inhibition incubated for 16 to 18 hrs by CLSI based antibiotic susceptibility testing method; assay type: functional; conditions: time 16-18 hrs; how it was run: as §1
Staphylococcus aureus [17] = assay: Antibacterial activity against methicillin/ceftriaxone/meropenem/gentamycin/vancomycin/teicoplanin-resistant Staphylococcus aureus VRS1 clinical isolate assessed as bacterial growth inhibition incubated for 16 to 18 hrs by CLSI based antibiotic susceptibility testing method; assay type: functional; conditions: time 16-18 hrs; how it was run: as §1
Staphylococcus aureus [18] = assay: Antibacterial activity against methicillin/ceftriaxone/meropenem/vancomycin/teicoplanin-resistant Staphylococcus aureus VRS4 clinical isolate assessed as bacterial growth inhibition incubated for 16 to 18 hrs by CLSI based antibiotic susceptibility testing method; assay type: functional; conditions: time 16-18 hrs; how it was run: as §1
Staphylococcus aureus [19] = assay: Antibacterial activity against methicillin/ceftriaxone/meropenem/vancomycin/teicoplanin-resistant Staphylococcus aureus VRS12 clinical isolate assessed as bacterial growth inhibition incubated for 16 to 18 hrs by CLSI based antibiotic susceptibility testing method; assay type: functional; conditions: time 16-18 hrs; how it was run: as §1
Staphylococcus aureus [20] = assay: Bactericidal activity against Staphylococcus aureus ATCC 29213 assessed as reduction in remnant bacterial cells at 10 times MIC measured for 24 hrs by time-kill assay; assay type: functional
How it was run: (§3)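 Time-kill assay: S. aureus ATCC 29213 at ~10⁶ cfu/mL in MHB, exposed to 1X and 10X MIC at 37 °C, in triplicate. Samples taken at 0, 1, 6 and 24 h were serially diluted in PBS and plated on TSA for 18-20 h at 37 °C. Surviving cfu/mL were counted against untreated controls.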

Staphylococcus aureus [21] = assay: Bactericidal activity against Staphylococcus aureus ATCC 29213 assessed as reduction in remnant bacterial cells measured for 24 hrs by time-kill assay; assay type: functional, organism-based; how it was run: as §3
Staphylococcus aureus [22] = assay: Antimicrobial activity against methicillin-resistant Staphylococcus aureus Newman assessed as microbial growth inhibition; assay type: functional
Staphylococcus aureus [23] = assay: Antimicrobial activity against Staphylococcus aureus assessed as microbial growth inhibition; assay type: functional

SMILES	MIC (Staphylococcus aureus [1]) [µg/mL]	MIC [2] [µg/mL]	growth inhibition (GI) (Escherichia coli)	growth inhibition (GI) (Klebsiella pneumoniae)	growth inhibition (GI) (Acinetobacter baumannii)	growth inhibition (GI) (Pseudomonas aeruginosa)	growth inhibition (GI) [3]	growth inhibition (GI) [4]	growth inhibition (GI) (Mycobacteroides chelonae)	CC50 [5] [µg/mL]	selectivity ratio [6]	MIC (Staphylococcus aureus [7]) [µg/mL]	MIC (Staphylococcus aureus [8]) [µg/mL]	MIC (Staphylococcus aureus [9]) [µg/mL]	MIC (Staphylococcus aureus [10]) [µg/mL]	MIC (Staphylococcus aureus [11]) [µg/mL]	MIC (Staphylococcus aureus [12]) [µg/mL]	MIC (Staphylococcus aureus [13]) [µg/mL]	MIC (Staphylococcus aureus [14]) [µg/mL]	MIC (Staphylococcus aureus [15]) [µg/mL]	other results
O=C(CN1C(=O)c2cccc3cccc(c23)C1=O)N1CCC(NC(=S)NC2CCCC2)CC1	0.031 (≈ 0.0667 µM)	> 64	inactive	inactive	inactive	inactive	inactive	inactive	inactive	> 100	> 3200	0.06 (≈ 0.129 µM)	0.06 (≈ 0.129 µM)	0.06 (≈ 0.129 µM)	0.06 (≈ 0.129 µM)	0.06 (≈ 0.129 µM)	0.06 (≈ 0.129 µM)	0.06 (≈ 0.129 µM)	0.06 (≈ 0.129 µM)	0.06 (≈ 0.129 µM)	MIC (Staphylococcus aureus [16]): 0.06 µg/mL (≈ 0.129 µM); MIC (Staphylococcus aureus [17]): 0.06 µg/mL (≈ 0.129 µM); MIC (Staphylococcus aureus [18]): 0.06 µg/mL (≈ 0.129 µM); MIC (Staphylococcus aureus [19]): 0.06 µg/mL (≈ 0.129 µM); Activity (Staphylococcus aureus [20]): ~5 log10CFU/ml; Activity (Staphylococcus aureus [21]): Dose-Dependent Effect
O=C1c2cccc3cccc(c23)C(=O)N1CCN1CCN(C(=S)NC2CCCCCC2)CC1	0.25 (≈ 0.538 µM)	> 64	inactive	inactive	inactive	inactive	inactive	inactive	inactive	> 20	> 80	0.5 (≈ 1.08 µM)	0.5 (≈ 1.08 µM)	1 (≈ 2.15 µM)	0.5 (≈ 1.08 µM)	1 (≈ 2.15 µM)	1 (≈ 2.15 µM)	0.5 (≈ 1.08 µM)	1 (≈ 2.15 µM)	0.5 (≈ 1.08 µM)	MIC (Staphylococcus aureus [16]): 1 µg/mL (≈ 2.15 µM); MIC (Staphylococcus aureus [17]): 1 µg/mL (≈ 2.15 µM); MIC (Staphylococcus aureus [18]): 0.5 µg/mL (≈ 1.08 µM); MIC (Staphylococcus aureus [19]): 1 µg/mL (≈ 2.15 µM); Activity (Staphylococcus aureus [20]): ~5 log10CFU/ml; Activity (Staphylococcus aureus [21]): Dose-Dependent Effect
S=C(Nc1ccc(Cl)cc1)n1ccc(OCc2ccccc2)n1	–	–	–	–	–	–	–	–	–	–	–	–	–	–	–	–	–	–	–	–	MIC (Staphylococcus aureus [22]): 0.15 µM (≈ 0.0516 µg/mL)
COc1ccc(-c2csc(NC(=S)N[C@@H]3O[C@H](COC(C)=O)[C@@H](OC(C)=O)[C@H](OC(C)=O)[C@H]3OC(C)=O)n2)cc1[N+](=O)[O-]	–	–	–	–	–	–	–	–	–	–	–	–	–	–	–	–	–	–	–	–	MIC (Staphylococcus aureus [23]): 0.78 µg/mL (≈ 1.22 µM)
O=C(CCN1C(=O)c2cccc3cccc(c23)C1=O)N1CCN(C(=S)NC2CCCCC2)CC1	1 (≈ 2.09 µM)	> 64	inactive	inactive	inactive	inactive	inactive	inactive	inactive	> 50	> 50	2 (≈ 4.18 µM)	4 (≈ 8.36 µM)	2 (≈ 4.18 µM)	2 (≈ 4.18 µM)	1 (≈ 2.09 µM)	2 (≈ 4.18 µM)	1 (≈ 2.09 µM)	4 (≈ 8.36 µM)	2 (≈ 4.18 µM)	MIC (Staphylococcus aureus [16]): 1 µg/mL (≈ 2.09 µM); MIC (Staphylococcus aureus [17]): 2 µg/mL (≈ 4.18 µM); MIC (Staphylococcus aureus [18]): 1 µg/mL (≈ 2.09 µM); MIC (Staphylococcus aureus [19]): 2 µg/mL (≈ 4.18 µM)
